Published values collected from several papers.
Lines come from different studies, so protocols differ. Converted amounts (≈) assume the structure as drawn.

SMILES | target or system | test | system | conditions | quantity | result
COc1ccc(NC(=O)NCc2cn(Cc3ccc(C)cc3)nn2)cc1 | Huh-7 | cell growth or viability, CCK-8 | – | 72 h | IC50 | > 50 µM
O=C(Nc1ccc(-c2cn(Cc3ccc(Cl)cc3)nn2)cc1)Nc1ccccc1Br | Huh-7 | cell growth or viability, CCK-8 | – | 50 µM, 48 h | viability | 80.2%
COc1ccc(Nc2cnnc3ccc(-c4cnc(N5CCN(C)CC5)nc4)cc23)cc1Cl | Trypanosoma cruzi | parasite growth | C2C12 | intracellular, amastigote | EC50 | 5.7 µM
COc1ccc(NC(=O)NCc2cn(Cc3ccc(Br)cc3)nn2)cc1 | Huh-7 | cell growth or viability, CCK-8 | – | 50 µM, 72 h | viability | 86%
COc1ccc(Nc2cnnc3cc(-c4cnc(N5CCCN(C)CC5)nc4)ccc23)nc1 | Trypanosoma cruzi | parasite growth | C2C12 | intracellular, amastigote | EC50 | 7.5 µM
Cc1ccc(C(C)C)c(OC2=C(Cl)C(=O)c3ccccc3C2=O)c1 | Alternaria alternata | microbial growth, broth dilution | – | – | MIC | 12 µg/mL (≈ 35.2 µM)
O=C(Cn1ccnc1[N+](=O)[O-])NCc1ccccc1 | Trypanosoma cruzi | parasite growth | – | 24 h, trypomastigote | IC50 | 1.04 µg/mL
COc1ccc(Nc2cnnc3ccc(-c4ccc(N5CCN(C)CC5)cc4)cc23)cc1Cl | Trypanosoma cruzi | parasite growth | C2C12 | intracellular, amastigote | EC50 | 2.4 µM
Cc1ccccc1Cn1cc(-c2cccc(NC(=O)Nc3ccc(F)cc3)c2)nn1 | Huh-7 | cell growth or viability, CCK-8 | – | 50 µM, 48 h | viability | 46%
O=C(Nc1cccc(-c2cn(Cc3ccc(Br)cc3)nn2)c1)Nc1ccccc1Br | Huh-7 | cell growth or viability, CCK-8 | – | 50 µM, 72 h | viability | 10.8%
COc1ccc(Nc2cnnc3ccc(-c4ccc(N5CCN(C)CC5)cc4)cc23)nc1 | Trypanosoma cruzi | parasite growth | C2C12 | intracellular, amastigote | EC50 | 1.7 µM
O=C(Nc1ccc(Cl)cc1)Nc1ccc(-c2cn(Cc3ccc(Br)cc3)nn2)cc1 | Huh-7 | cell growth or viability, CCK-8 | – | 50 µM, 48 h | viability | 98.4%
COc1ccc(Nc2cnnc3ccc(-c4cnc(N5CCCN(C)CC5)nc4)cc23)cc1Cl | Trypanosoma cruzi | parasite growth | C2C12 | intracellular, amastigote | EC50 | 0.93 µM
O=C(NCc1cn(Cc2ccc(Cl)cc2)nn1)Nc1ccccc1Br | Huh-7 | cell growth or viability, CCK-8 | – | 50 µM, 72 h | viability | 65.6%
Cc1ccc(Nc2cnnc3ccc(-c4ccc(N5CCN(C)CC5)cc4)cc23)cn1 | Trypanosoma cruzi | parasite growth | C2C12 | intracellular, amastigote | EC50 | 3.3 µM
COc1ccc(NC(=O)Nc2cccc(-c3cn(Cc4ccc(C)cc4)nn3)c2)cc1 | Huh-7 | cell growth or viability, CCK-8 | – | 72 h | IC50 | 19.3 µM
O=C(NCc1cn(Cc2ccc(Br)cc2)nn1)Nc1ccccc1Br | Huh-7 | cell growth or viability, CCK-8 | – | 50 µM, 72 h | viability | 72.9%
COc1ccc(NC(=O)Nc2cccc(-c3cn(Cc4cccc(Cl)c4)nn3)c2)cc1 | Huh-7 | cell growth or viability, CCK-8 | – | 50 µM, 48 h | viability | 65.5%
Cc1ccc(Nc2cnnc3cc(-c4cnc(N5CCCN(C)CC5)nc4)ccc23)cn1 | Trypanosoma cruzi | parasite growth | C2C12 | intracellular, amastigote | EC50 | > 10 µM
COc1ccc(NC(=O)Nc2ccc(-c3cn(Cc4cccc(Cl)c4)nn3)cc2)cc1 | Huh-7 | cell growth or viability, CCK-8 | – | 72 h | IC50 | > 50 µM
O=C(Nc1ccc(Cl)cc1)Nc1cccc(-c2cn(Cc3ccc(Cl)cc3)nn2)c1 | Huh-7 | cell growth or viability, CCK-8 | – | 50 µM, 72 h | viability | 15.6%
COc1ccc(NC(=O)Nc2cccc(-c3cn(Cc4ccc(Cl)cc4)nn3)c2)cc1 | Huh-7 | cell growth or viability, CCK-8 | – | 50 µM, 48 h | viability | 67.1%
O=C(NCc1cn(Cc2ccc(Br)cc2)nn1)Nc1ccc(Cl)cc1 | Huh-7 | cell growth or viability, CCK-8 | – | 50 µM, 48 h | viability | 88.2%
